# Compound activity from PubChem BioAssay.
# TRPC4 inh: blocks the mouse TRPC4 cation channel. HEK293 TRPC4beta/mu-opioid, DAMGO-evoked Fluo4 calcium flux; active compounds read low. AID 2247. B-score at 10 µM. 300,000 compounds, 0.39% hits;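 active means B-score over 3 SD under the library average, no early fluorescence shift, positive overall ratio signal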
#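 Assay system: HEK293 cells with stable TRPC4beta plus mu-opioid receptor expression. Dosing: single dose. Measured by: Fluo4 Ca2+ flux fluorescence. Also added: DAMGO in two steps, submaximal then maximal. Read-out: B score from integrated Fluo4 fluorescence ratio.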
# Kir21 block: Kir2.1 (mouse) channel inhibition; P35561; HEK293-Kir2.1, FluxOR thallium flux fluorescence; active compounds read low; B-score at 10 µM; 310,000 compounds, 0.85% hits;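 active means fluorescence ratio B-score at or below minus 3 SD of library scores, with starting-brightness B-score within 2 SD, cut at about -4.2 in these data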;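 further: channel flux triggered by added potassium and thallium sulfate stimulus; B-score of peak minus minimum fluorescence over baseline after thallium stimulus; more negative B-score means stronger Kir2.1 block with less thallium influx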
# TRPC4 agonist: opens the mouse TRPC4 cation channel; Q9QUQ5; HEK293 TRPC4beta/mu-opioid, Fluo4 calcium fluorescence; active compounds read high; B-score at 10 µM; 310,000 compounds, 0.49% hits; AID 2237;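 active means B-score above 5 SD of library B-scores, and initial fluorescence ratio not above library mean plus 5 SD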;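 further: positive B-score marks a calcium rise read as TRPC4 activation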
#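 Incubation: 45 min room-temperature Fluo4 loading, 110 s read / System: HEK293 cells stably co-expressing mouse TRPC4beta and mu-opioid receptor / Signal: Fluo4 fluorescence, kinetic / Control set: buffer (low) and maximal DAMGO (high) / Measure: integrated baseline-normalised fluorescence ratio, converted to per-well B score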
# TRPC4 potent: allosterically enhances the mouse TRPC4 cation channel; HEK293 TRPC4beta/mu-opioid, DAMGO EC20, Fluo-4 Ca2+ flux; active compounds read high; 310,000 compounds, 0.42% hits; Q9QUQ5; B-score at 10 µM;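 active means B-score of calcium response area above 5 SD of library B-scores, with initial fluorescence ratio within 5 SD of library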;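 further: B-score of integrated fluorescence ratio over time as area under calcium response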
# TRPC6 activator: mouse TRPC6 channel activation; Q61143; HEK293-TRPC6 membrane potential dye fluorescence; active compounds read high; B-score at 10 µM; 310,000 compounds, 0.13% hits;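 active means B-score of the integrated fluorescence ratio above library mean plus 3 SD, and starting fluorescence ratio within library mean plus 5 SD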;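 further: higher score means more depolarization so channel activation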
# Target sequence (Q61143 whole entry, looked up): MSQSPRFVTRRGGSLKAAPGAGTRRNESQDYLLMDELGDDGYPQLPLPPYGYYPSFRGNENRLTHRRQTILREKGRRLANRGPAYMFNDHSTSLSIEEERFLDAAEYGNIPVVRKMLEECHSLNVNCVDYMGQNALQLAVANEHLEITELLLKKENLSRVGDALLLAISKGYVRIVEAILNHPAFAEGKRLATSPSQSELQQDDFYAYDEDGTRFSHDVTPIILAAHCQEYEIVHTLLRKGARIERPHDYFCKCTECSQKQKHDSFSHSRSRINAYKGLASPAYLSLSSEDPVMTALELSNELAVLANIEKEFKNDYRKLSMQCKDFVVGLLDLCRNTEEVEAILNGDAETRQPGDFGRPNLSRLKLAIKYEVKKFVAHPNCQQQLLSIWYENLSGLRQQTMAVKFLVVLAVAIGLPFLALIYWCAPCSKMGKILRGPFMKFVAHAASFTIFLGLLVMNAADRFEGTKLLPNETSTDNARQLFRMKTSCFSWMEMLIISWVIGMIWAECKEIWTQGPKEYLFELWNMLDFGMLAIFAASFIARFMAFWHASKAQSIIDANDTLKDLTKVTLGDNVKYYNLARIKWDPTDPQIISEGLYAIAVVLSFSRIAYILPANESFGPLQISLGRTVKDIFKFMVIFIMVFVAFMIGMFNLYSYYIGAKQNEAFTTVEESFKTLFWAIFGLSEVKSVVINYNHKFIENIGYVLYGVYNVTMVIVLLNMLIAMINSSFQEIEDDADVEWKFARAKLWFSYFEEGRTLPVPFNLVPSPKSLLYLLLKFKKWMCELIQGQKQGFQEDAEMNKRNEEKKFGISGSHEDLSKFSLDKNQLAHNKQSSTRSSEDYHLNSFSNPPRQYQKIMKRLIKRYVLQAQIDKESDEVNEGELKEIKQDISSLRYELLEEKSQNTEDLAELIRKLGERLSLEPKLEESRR
# TRPC6 inh: inhibitors of mouse TRPC6 channel; Q61143; HEK293-TRPC6, membrane potential dye, ACh-evoked depolarization; active compounds read low; B-score at 10 µM; 310,000 compounds, 1.1% hits; AID 2553;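 active means B-score under library mean minus 3 SD, initial fluorescence not abnormally high, positive integrated signal ratio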;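 further: B-score derived from integrated fluorescence ratio over the kinetic read; more negative B-score means stronger inhibition of depolarization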
# TRPC4 sel inh 2: mouse TRPC4 off-target activity of TRPC6 inhibitors, second screen; inhibition, % at 10 µM; shares compounds with TRPC6 inh; HEK293 TRPC4/MOR, membrane potential dye fluorescence; channel activated by saturating DAMGO dose; 920 compounds, 42% hits; AID 2776;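 active means compounds whose fluorescence signal differed from control wells by over 3 SD, either direction, in both duplicate plates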
# TRPC4 spec: tests whether TRPC6 inhibitors also affect mouse TRPC4. AID 2777. 920 compounds, 61% hits. shares compounds with TRPC6 inh. HEK293 TRPC4/mu-opioid, membrane potential fluorescence. activity change, negative = inhibition, % at 10 µM;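 active means rise or fall in signal beyond 3 SD of buffer-only wells in both replicate plates, either sign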;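 further: integrated kinetic ratio of fluorescence range over baseline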
# HEK293 MPD ctr 2-1: parental HEK293 nonspecific activity of TRPC6 inhibitors, second screen | parental HEK293 membrane potential dye fluorescence; maximal acetylcholine challenge after compound addition | AID 2779 | 920 compounds, 31% hits | signal change vs control, % at 10 µM | shares compounds with TRPC6 inh;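 active means membrane potential signal moving either way by over 3 SD of the maximum-effect control, in both duplicate plates, meaning non-specific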
# HEK293 MPD ctr-1: counter-screen for TRPC6 inhibitors: effect in parental HEK293 cells; parental HEK293 membrane potential dye fluorescence; shares compounds with TRPC6 inh; membrane potential signal change, % at 10 µM; 920 compounds, 60% hits; AID 2780;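 active means membrane potential signal shifting up or down by more than 3 SD of buffer-only wells, on both duplicate plates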
# HEK293 MPD ctr-2: parental HEK293 nonspecific activity of TRPC6 modulators; shares compounds with TRPC6 inh; membrane potential dye fluorescence; membrane potential signal change, % at 10 µM; 2,400 compounds, 51% hits;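 active means membrane potential signal moves up or down beyond 5 SD from buffer-only wells, on both duplicate plates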
# HEK293 MPD ctr 2-2: parental HEK293 nonspecific activity of TRPC6 modulators, second screen | shares compounds with TRPC6 inh | membrane potential dye fluorescence; after compound, maximal acetylcholine stimulation | inhibition, % at 10 µM | 2,400 compounds, 14% hits | AID 488926;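 active means membrane potential signal drops by more than 5 SD from the mean control signal, in both duplicate plates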;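 further: plate controls were acetylcholine ECmax control wells for no effect and buffer only wells for full effect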
# TRPC4 ctr mod: tests whether TRPC6 modulators also affect mouse TRPC4; 2,400 compounds, 69% hits; shares compounds with TRPC6 inh; HEK293 TRPC4/mu-opioid, membrane potential fluorescence; percent change from control (negative = decrease, positive = increase), % at 10 µM;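 active means membrane potential signal moved up or down beyond 5 SD of buffer control wells, in both duplicate plates, actives on both sides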;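 further: plate controls were assay buffer wells for no effect and DAMGO maximal-effect wells for full effect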
# TRPC4/MOR inh 2: second check of whether TRPC6 modulators also affect mouse TRPC4. 2,400 compounds, 55% hits. shares compounds with TRPC6 inh. inhibition, % at 10 µM. HEK293 TRPC4/mu-opioid, membrane potential dye fluorescence; stimulated with maximal-effect DAMGO;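 active means drop in membrane potential signal beyond 5 SD of the control wells in both duplicate plates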;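 further: TRPC4 counter screen for TRPC6 hits run under conditions tuned for TRPC6 not TRPC4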
# TRPC6 inh conf: mouse TRPC6 inhibitor confirmation; shares compounds with TRPC6 inh; HEK293-TRPC6, membrane potential dye, ACh-evoked depolarization; inhibition, % at 10 µM; 3,300 compounds, 43% hits; AID 488960;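 active means fluorescence ratio falls more than 5 SD below the full-stimulation control mean, in both duplicate runs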;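 further: integrated fluorescence ratio of peak minus minimum over baseline after agonist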
# TRPC6 act confirm: confirmation of mouse TRPC6 activators; 2,800 compounds, 11% hits; HEK293-TRPC6 membrane potential dye fluorescence, FDSS; shares compounds with TRPC6 inh; activation, % at 10 µM;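 active means ratio signal rise beyond 5 SD above unstimulated control wells' mean, seen in both duplicate runs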;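 further: plate controls were buffer EC0 wells for no effect and acetylcholine ECmax response for full effect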
# Active calls of the source: *; i = inactive; . = no result shown. This is a sample that favours compounds with a hit; in the whole collection about 2.9% have one here.
SMILES,TRPC4 inh,Kir21 block,TRPC4 agonist,TRPC4 potent,TRPC6 activator,TRPC6 inh,HEK293 MPD ctr-2,HEK293 MPD ctr 2-2,TRPC4 ctr mod,TRPC4/MOR inh 2,TRPC6 inh conf,TRPC6 act confirm,others
CC1CN(c2ccc([N+](=O)[O-])c(NCCOc3ccccc3)c2)CCN1 (stereo unspecified),i,-5.1*,i,i,i,-7.3*,.,.,.,.,i,i,TRPC4 sel inh 2=i;TRPC4 spec=-11%*;HEK293 MPD ctr 2-1=i;HEK293 MPD ctr-1=-142%*
CCOC(=O)Cc1csc(NC(=O)CSc2ncnc3c2cnn3-c2ccccc2Cl)n1,i,-0.53,i,i,i,i,.,.,.,.,.,.,
CC1(C)CC2CC(C)(CN2/C=C2/CCCCC2=O)C1 (stereo unspecified),i,1.7,i,i,i,i,.,.,.,.,.,.,
COC(=O)c1ccccc1NC(=O)CN1CCC(C)CC1,i,-1.9,i,i,i,-5.1*,i,i,20%*,i,39%*,.,
O=C(C1=NNCC1c1ccccc1)C1CO1 (stereo unspecified),i,-1.5,i,i,i,i,.,.,.,.,.,.,
O=[N+]([O-])c1ccc2nc(SCc3cn4cc(Cl)ccc4n3)[nH]c2c1,i,-0.64,i,i,i,-5.4*,i,i,i,i,i,i,
O=C1CCC(c2ccccc2)(C2CCN(Cc3ccccc3)CC2)C(=O)N1 (stereo unspecified),i,-1.2,i,i,i,-6.3*,96%*,84%*,20%*,35%*,74%*,.,
Cc1ccc(O)c([C@H](CCN(C(C)C)C(C)C)c2ccccc2)c1,i,-2.2,i,i,i,-6.2*,174%*,96%*,33%*,41%*,87%*,.,
CC(CNc1nc2ccc(Cl)cc2n2cnnc12)c1ccccc1 (stereo unspecified),i,0.01,i,i,i,i,.,.,.,.,.,.,
COc1ccc2[nH]cc(CCNC(=O)C3CCCCC3)c2c1,i,-1.6,i,i,i,i,.,.,.,.,.,.,
CS(=O)(=O)N1CCN(C(=O)C2c3ccccc3Oc3ccccc32)CC1,i,-0.57,i,i,i,-5.7*,i,i,18%*,i,42%*,.,
O=C(/C(=C/c1ccc(Cl)cc1)c1nc2ccccc2[nH]1)c1cccs1,i,-1.2,i,i,i,-6.8*,.,.,.,.,i,i,TRPC4 sel inh 2=i;TRPC4 spec=i;HEK293 MPD ctr 2-1=i;HEK293 MPD ctr-1=i
CCc1nnc(NC(=O)CSC(=S)N2CCOCC2)s1,i,-0.29,i,i,i,-6.9*,i,i,i,i,i,i,
O=C(O)c1cc(Cl)c(Cl)cc1C(=O)N(Cc1ccccc1)Cc1ccccc1,i,1.4,i,i,i,i,.,.,.,.,.,.,
Cc1c(Cc2ccccc2)c(=O)oc2cc(OCC(=O)N3CCC(C(=O)O)CC3)ccc12,i,-2,i,i,i,i,.,.,.,.,.,.,
O=C(NCC(c1ccco1)N1CCc2ccccc2C1)C(=O)Nc1ccccc1 (stereo unspecified),i,0.39,i,i,i,i,.,.,.,.,.,.,
Nc1c2c(nc3ccccc13)CCC2,-5*,-0.86,i,i,i,-7*,-279%*,i,-42%*,70%*,i,i,
COc1ccc(NC(C)=O)cc1CNC(=O)COc1c(C)c(C)cc(C)c1C,i,0.03,i,i,i,i,.,.,.,.,.,.,
CC(C)CCNC(=O)C(c1ccco1)N(Cc1cccs1)C(=O)Cn1nnc2ccccc21 (stereo unspecified),i,-2.1,i,i,15*,i,281%*,i,72%*,i,i,98%*,
COC(=O)c1c(N2C(=O)Nc3ccccc3N2O)sc2c1CCCC2,i,-0.7,i,i,12*,i,155%*,i,18%*,i,i,76%*,
COCCN(C(=O)Cn1nnc2ccccc21)C(C(=O)NC1CCCCC1)c1ccc(OC)cc1OC (stereo unspecified),i,1.6,i,i,38*,i,818%*,173%*,163%*,i,.,354%*,
Cc1onc(-c2ccccc2)c1C(=O)NCc1ccc(Cl)cc1,i,-1.5,i,i,i,i,.,.,.,.,.,.,
COCCn1c(SCC(=O)N(C(C)C)C(C)C)nnc1-c1cc2ccccc2cc1O,i,1.5,i,i,i,-5.1*,i,i,i,i,42%*,.,
CCOC(=O)C1CCN(CC(=O)Nc2cc(S(=O)(=O)N3CCOCC3)ccc2C)CC1,i,0.75,i,i,i,i,.,.,.,.,.,.,
CC(=O)Nc1ccc(S(=O)(=O)Nc2nc3ccccc3nc2N2CCc3ccccc3C2)cc1,i,1.2,i,i,i,i,.,.,.,.,.,.,
Cc1ccc(S(=O)(=O)N2CCC(=O)N(CCOC(=O)Nc3cccc(Cl)c3)CC2)cc1,i,0.43,i,i,16*,-10*,i,i,i,i,108%*,160%*,
Cn1c(-c2ccc(F)cc2)cnc1NCc1ccc(C#N)cc1,i,-0.71,i,i,i,i,.,.,.,.,.,.,
